Test results from ChEMBL document CHEMBL1250451, “Mechanistic insights into a Ca2+-dependent family of alpha-mannosidases in a human gut symbiont” (Nat Chem Biol, 2010).

Assays:
Type in all cases: protein assay
[1] = substrate: OC[C@H]1O[C@H](O[C@H]2[C@@H](O)[C@H](O)[C@@H](CO)O[C@@H]2O)[C@@H](O)[C@@H](O)[C@@H]1O; test: (§1) Activity of Bacteroides thetaiotaomicron GH92 alpha-mannosidase GH92 alpha-mannosidase 2199 assessed as mannose release after 16 hrs by HPLC
[2] = substrate: O=[N+]([O-])c1ccc(O[C@H]2O[C@H](CO)[C@@H](O)[C@H](O)[C@@H]2O)cc1; test: as §1
[3] = substrate: OC[C@H]1O[C@H](O[C@H]2[C@@H](O)[C@H](O)[C@@H](CO)O[C@@H]2O)[C@@H](O)[C@@H](O)[C@@H]1O; test: (§2) Ratio of Kcat to Km for Bacteroides thetaiotaomicron GH92 alpha-mannosidase GH92 alpha-mannosidase 2199 assessed as mannose release after 16 hrs by HPLC
[4] = substrate: O=[N+]([O-])c1ccc(O[C@H]2O[C@H](CO)[C@@H](O)[C@H](O)[C@@H]2O)cc1; test: as §2
[5] = substrate: OC[C@H]1O[C@H](O[C@H]2[C@H](O)[C@H](O)[C@@H](O)O[C@@H]2CO)[C@@H](O)[C@@H](O)[C@@H]1O; test: (§3) Activity of Bacteroides thetaiotaomicron GH92 alpha-mannosidase GH92 alpha-mannosidase 4073 assessed as mannose release after 16 hrs by HPLC
Outline: (§4)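 Yeast mannan or ovalbumin (mostly high-mannose N-glycans) at 1 mg ml−1 was incubated with recombinant IMAC-purified enzyme from E. coli. The methods give enzyme at 2 μM and the table footnote gives 1 μM. Buffer was 100 mM sodium HEPES pH 7.0 with 1 mg ml−1 BSA and 2 mM CaCl2. Aliquots were taken at 1 and 16 h and boiled 10 min. Mannose was measured by HPLC and scored by signal: >500 nC +++, 200–500 ++, <200 +.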

[6] = substrate: O=[N+]([O-])c1ccc(O[C@H]2O[C@H](CO)[C@@H](O)[C@H](O)[C@@H]2O)cc1; test: as §3; outline: as §4
[7] = substrate: O=[N+]([O-])c1ccc(O[C@H]2O[C@H](CO)[C@@H](O)[C@H](O)[C@@H]2O)cc1; test: Ratio of Kcat to Km for Bacteroides thetaiotaomicron GH92 alpha-mannosidase GH92 alpha-mannosidase 4073 assessed as mannose release after 16 hrs by HPLC
[8] = substrate: O=[N+]([O-])c1ccc(O[C@H]2O[C@H](CO)[C@@H](O)[C@H](O)[C@@H]2O)cc1; test: Activity of Bacteroides thetaiotaomicron GH92 alpha-mannosidase GH92 alpha-mannosidase 3994 assessed as mannose release after 16 hrs by HPLC
[9] = substrate: OC[C@H]1O[C@H](O[C@H]2[C@H](O)[C@H](O)[C@@H](O)O[C@@H]2CO)[C@@H](O)[C@@H](O)[C@@H]1O; test: (§5) Ratio of Kcat to Km for Bacteroides thetaiotaomicron GH92 alpha-mannosidase GH92 alpha-mannosidase 3994 assessed as mannose release after 16 hrs by HPLC
[10] = substrate: O=[N+]([O-])c1ccc(O[C@H]2O[C@H](CO)[C@@H](O)[C@H](O)[C@@H]2O)cc1; test: as §5
[11] = substrate: OC[C@H]1O[C@H](O[C@H]2[C@H](O)[C@H](O)[C@@H](O)O[C@@H]2CO)[C@@H](O)[C@@H](O)[C@@H]1O; test: (§6) Activity of Bacteroides thetaiotaomicron GH92 alpha-mannosidase GH92 alpha-mannosidase 4093 assessed as mannose release after 16 hrs by HPLC; outline: as §4
[12] = substrate: O=[N+]([O-])c1ccc(O[C@H]2O[C@H](CO)[C@@H](O)[C@H](O)[C@@H]2O)cc1; test: as §6; outline: as §4
[13] = substrate: OC[C@H]1O[C@H](O[C@H]2[C@H](O)[C@H](O)[C@@H](O)O[C@@H]2CO)[C@@H](O)[C@@H](O)[C@@H]1O; test: (§7) Ratio of Kcat to Km for Bacteroides thetaiotaomicron GH92 alpha-mannosidase GH92 alpha-mannosidase 4093 assessed as mannose release after 16 hrs by HPLC
[14] = substrate: O=[N+]([O-])c1ccc(O[C@H]2O[C@H](CO)[C@@H](O)[C@H](O)[C@@H]2O)cc1; test: as §7
[15] = substrate: OC[C@H]1O[C@H](O[C@H]2[C@H](O)[C@H](O)[C@@H](O)O[C@@H]2CO)[C@@H](O)[C@@H](O)[C@@H]1O; test: (§8) Activity of Bacteroides thetaiotaomicron GH92 alpha-mannosidase GH92 alpha-mannosidase 3530 assessed as mannose release after 16 hrs by HPLC
[16] = substrate: O=[N+]([O-])c1ccc(O[C@H]2O[C@H](CO)[C@@H](O)[C@H](O)[C@@H]2O)cc1; test: as §8
[17] = substrate: OC[C@H]1O[C@H](O[C@H]2[C@H](O)[C@H](O)[C@@H](O)O[C@@H]2CO)[C@@H](O)[C@@H](O)[C@@H]1O; test: (§9) Ratio of Kcat to Km for Bacteroides thetaiotaomicron GH92 alpha-mannosidase GH92 alpha-mannosidase 3530 assessed as mannose release after 16 hrs by HPLC
[18] = substrate: O=[N+]([O-])c1ccc(O[C@H]2O[C@H](CO)[C@@H](O)[C@H](O)[C@@H]2O)cc1; test: as §9

B1: Alpha-1,2-mannosidase (BT_2199) (Bacteroides thetaiotaomicron), Q8A5N9 (protein)
chain: MVTRLFFLSICFPFLLTSCQQSKKTVEFVDYVNPLMGTESTFAFSHGNTYPAVAVPWGMNFWSPQTGENGSGWMYTYTDSLMRGFRQTHQPSPWINDYGTFSIMPLAGELKMSHKERLVPFSHQQEKATPYNYSVTFNNGLQTSLSATSRGAVFEVSFPEKEDQYVVVDAYNGGSSITIEPEKRLVKGATRYNNGGVPDNFANYFMMEFSHPVIEYGTYNGDTLLHHQTDVAADYTCAYLKFDVPAGEKLTIRTASSFISPEQAAINFNREVADADVQLISGKAREQWNNYLGRVEAEGGTDEQLRTFYSCLYRTLLFPREFYEFDSQGNPVYYSPYDGNVHDGYMYTDNGFWDTFRAVHPLFTLLYPEVSERVTQSIINAYNESGFMPEWASPGHRGCMIGNNSVSLLVDAWMKGIQTVDAEKALEAMIHQTQARHAEIASVGRDGFEYYDKLGYVPYPEVPEATAKTLEYAYADWCIARFAESLGKQDIADQYYQKAPNYRNLYYPEHGFMWTKDAKGNWRDRFDATEWGGPFTEGSSWHWTWSVFHDPEGLSELMGGHEPMIARLDSMFVAPNTYNYGTYGFVIHEIAEMVALNMGQYAHGNQPVQHAIYLYDYIGQPWKTQYHLRNVMDKLYNSGSKGYCGDEDNGQTSAWYVFSAMGFYPVCPGMPEYAIGSPLFKKVTLHLPEGKNFVVSAADNAADRPYIRKALLNGQEFTRNYLTHDELKQGGELNLSMDSVPNQQRGTQPADFPYSYSK
- kcat [1]: 40 s⁻¹
- Km [2]: 7500 µM
- kcat [2]: 0.105 s⁻¹
- kcat/Km [3]: 60000 M⁻¹ s⁻¹
- kcat/Km [4]: 14 M⁻¹ s⁻¹

B2: Alpha-1,2-mannosidase, putative (BT_4073) (Bacteroides thetaiotaomicron), Q8A0E8 (protein)
chain: MYKASANILIACSFLWLTACSSAGVVTEDLIPTDYVNPFIGASTSVGAAGVYHGLGKTFPGATTPYGMVQVSPNTITGGDNSSGYSDEHKTIEGFAFTQMSGVGWFGDLGNFLVMPTTGELQKIAGKEDGSIKGYRSSYDKATETAKAGYYSVELTDYKIKVESSATPHCGILQFTFPSNEQSRIQIDLARRVGGTSTSQYVKVLDDYTIQGWMKCTPDGGGWGNGEGNSDYTVYYYAQFSKPLSNYGFWSADIPDEWVRKRDEVVSIPYLTRISQAPVIKDKKELEGKHLGFFTEFPTKEGEQVEMKVGISFVDMEGAANNFKQEIASKNFAQVKQEASDLWNKELSRIRISGGTDDEKTVFYTSLYHTMIDPRIYTDVDGRYIGGDKKVHEQDGTFTKRTIFSGWDVFRSQFPLQAMINPRLVSDALNSLITMADQSRREYYERWELLNSYSGCMIGNPALSVLADAYMKGIRTYDVEKAYQYAVNTSAKFGNDSLGYTPEPLSISYTLEYAYADWCVAQLAKALGKEEDAKRFYEKGQAYRNMFDAEKGWFRPRNADGSWKAWPENALTEEWYGCIESNAYQQGWFVPHDVPGMVELMGGKEEVIANLTNLFDHTPSDMLWNDYYNHANEPVHFVPFLFNQLDVPWYTQKWTRYICKNAYANKVEGIVGNEDVGQMSAWYILAASGIHPSCPGNTRMEITSPVFDKVEFNLDSKYHQGKVFTIIAHNNNTNNLYIQKALLNGKEYNKCYLDFAEIAAGGTLELFMGDKPNTEWGVLSNI
- Km [5]: 270 µM
- Km [6]: 1800 µM
- kcat [6]: 0.0045 s⁻¹
- kcat/Km [7]: 2.33 M⁻¹ s⁻¹

B3: Alpha-1,2-mannosidase (BT_3994) (Bacteroides thetaiotaomicron), Q8A0M7 (protein)
chain: MKTPIYLLLIVCIFASCNTKQTQAEIDYTSYVNPFIGTDFTGNTYPGAQAPFGMVQLSPDNGLPGWDRISGYFYPDSTIAGFSHTHLSGTGAGDLYDISFMPVTLPYKEAEAPLGIYSKFSHDEESAYAGYYQVRLKDYHINVELTATERCGIQRYTFPKAEAAIFLNLKKAMNWDFTNDSHIEVVDSVTIQGYRYSDGWARDQRIYFRTRFSKPFDKVELDTTAIIKDKQHIGTAVIARFDFHTEEGEQILVNTAISGVSMEGAAKNLQAEVPENDFDKYLAETKANWNRQLGKIEVEGDNQDDKVNFYTALYHSMIAPTIYSDVDGAYYGPDKKVHQSDGWVNYSTFSLWDTYRAAHPLFTYTEPERVNDMVKSFIAFFEQNGRLPVWNFYGSETDMMIGYHAVPVIVDAYLKGIGNFDAEKALAACVATANLDNYRGIGLYKQLGYIPYNVTDHYNAENWSLSKTLEYAFDDYCIAEMANKMGKKEIADEFYKRSQNYKNVYNPATSFMQPRDDKGNFIKDFKADEYTPHICESNGWQYFWSVQHDIDGLIDLTGGKNRFAEKLDSMFTYHPAADEELPIFSTGMIGQYAHGNEPSHHVIYLFNAVGQQNLTQKYVAKVMNELYKNEPAGLCGNEDCGQMSAWYVFSAMGFYPVNPVSGKYEIGTPLFPEMKLHLANGKTFTVLAPKVSKENIYIQSIKVDGQPYNKTYLTHEQIMSGTTVEFEMGNTPLVEVEFEEQTQ
- Km [8]: 3700 µM
- kcat [8]: 1.57 s⁻¹
- kcat/Km [9]: 0.0833 M⁻¹ s⁻¹
- kcat/Km [10]: 433 M⁻¹ s⁻¹

B4: Alpha-1,2-mannosidase family protein (BT_4093) (Bacteroides thetaiotaomicron), Q8A0C8 (protein)
chain: MKHKFLFILLFSLVLEGMVTTQAVAGDYVHQVNTLIGTKGTGLTSGYLYPGATYPYGMVQFTPSYFSKRSGFVINQLSGGGCEHMGNFPTFPVKGKLKMSPDNILNYRINVSEEKGHAGYYEAMVQEDIKAKLTVTERTGMASYEYPADQQYGTIIIGGGISATPIEQAAIVITAPNKCEGYAEGGNFCGLRTPYKVYFVAEFDTDAFETGTWKREELMPNTTFAEGEYSGVYFTFDVNKKKNIQYKIGVSYVSVENARENLKAENAEWDFQKIQNQAEAKWNHYLGMIEVEGTNPDRTTQFYTHLYRSFIHPNVCSDVNGEYMGADFRVHKSRSKHYTSFSNWDTYRTQIQLLSMLDPEVASDIVISHQLFAEQSGGSFPRWVMANIETGVMQGDPTPILIANAYAFGARNYDPKPIFKIMRKGAEEPGSKSQDVETRPGLKQYLDKGYYNASIQLEYTSADFAIGQFALHAVGDEFASWRYFHFARSWKNLYNSDTGWLQSRNPDGSWKSLGEDFRESTYKNYFWMVPYDIAGLVEIIGGKEKAEKRLDEFFTRLDAGYNDAWFASGNEPSFHIPWIYNWIGRPYKTQEIINRVLNEQYSSKIDGLPGNDDLGTMGAWYVFACIGLYPEIPGVGGFTVNTPIFSSVKVHLKKGDIVIKGGSEKDIYIKSMKLNGKSYESTWIDWDQLNSGATIEYRTSGKPDMKWGAKVVPPSFP
- Km [11]: 35000 µM
- kcat [11]: 1.33 s⁻¹
- Km [12]: 1300 µM
- kcat [12]: 0.0112 s⁻¹
- kcat/Km [13]: 38.3 M⁻¹ s⁻¹
- kcat/Km [14]: 9.08 M⁻¹ s⁻¹

B5: Alpha-1,2-mannosidase (BT_3530) (Bacteroides thetaiotaomicron), Q8A1X8 (protein)
chain: MTPSVAQNTKYVNLFIGTSGDNGQVAPGAAAPFGMVCVCPDNDPRSHAGYDYAVTKVSGISVNRLSGVGCSGGGGNLRIRPVAPSQELHIKKSREKATPGYYSTAFTNGIKTELTATNAMAVERYKFPRSLSAALWIDFASTFEDVATCHYKRISETCIEGYVQAKNVCGHGCYKLYFSLNTSQPFQLEEQKETTACLTFGKKVRSVEVRIGLSALSSELASWECARWEKMDFEDVKSRTADQWEKQLSAIDVKGGKKDDRVIFYTSLYRTYLSPADVSSPDGAYLGTDGKVYISEDFRYYSNWSLWDTFRTKFPLLVLTEPAKMRDMATSLIHLYATGKKDWSTGFESTPTVRTEHAVILLLDAYRKGITNLDFRKGYAGMKQEMERLPMRSPDQKMESAYDLWAMAKIAEIIGEKADSEQYRQRSVSLFEETWKKEFMNVTPAFEVMKNNGLYQGTRWQYRWAAPQYIDKMIEWVGQDSLRLQLTYFFDHHLYNQGNEPDIHVPYLFNRLGAPEKTQQIVRSLMTEPMIHKYGGNSEFKTPYLGKAFKNAPEGYSPEMDEDDGTMSAWYVFGAMGFYPLLVGDEYYDLTSPLFDRVLLRLTNGNVLTIQTEGRKKKDAPIKSIHFNGKKIADYRISHNELIKGGELIYNYK
- Km [15]: 610 µM
- kcat [15]: 0.001 s⁻¹
- Km [16]: Not Active
- kcat [16]: Not Active
- kcat/Km [17]: 1.58 M⁻¹ s⁻¹
- kcat/Km [18]: Not Active
